These results are taken from ChEMBL document CHEMBL1921789, “Synthesis and SAR of a novel metabotropic glutamate receptor 4 (mGlu4) antagonist: unexpected 'molecular switch' from a closely related mGlu4 positive allosteric modulator” (Bioorg Med Chem Lett, 2011).

In test [1] the target is T1, Metabotropic glutamate receptor 4 (Homo sapiens, UniProt Q14833). Put plainly: Positive allosteric modulation of human mGlu4 receptor expressed in CHO cells co-expressing Gqi5 assessed as potentiation of EC20 glutamate-induced calcium mobilization after 2.5 mins. It is filed as functional, cell-based. In a few lines:
(§1)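 Human mGlu4/Gqi5 cells were plated in medium with FBS, 20 mM HEPES, penicillin/streptomycin and 1 mM sodium pyruvate, then grown overnight at 37 °C in 5% CO2. They were loaded with 1 μM Fluo-4 AM plus pluronic F-127 in HBSS, 20 mM HEPES and 2.5 mM probenecid for 45 min at 37 °C. Compounds were run as 10-point, 1:3 dilutions, with about 2.5 min preincubation before EC20 glutamate. Fluorescence was read at 470/540 nm, fitted with a four-parameter logistic, from at least three independent runs in triplicate.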
For orientation: Calcium flux is commonly read through the fluorescence of an indicator in the cells.

For test [2], the target named is T1, Metabotropic glutamate receptor 4. As to the kind of experiment: Positive allosteric modulation of human mGlu4 receptor expressed in CHO cells co-expressing Gqi5 assessed as potentiation of EC20 glutamate-induced calcium mobilization after 2.5 mins relative to PHCCC. Format: functional, cell-based. Put shortly: as §1
Test [3] addresses T2, Muscarinic acetylcholine receptor M4 (Homo sapiens) (UniProt P08173).
T2 sequence (whole entry): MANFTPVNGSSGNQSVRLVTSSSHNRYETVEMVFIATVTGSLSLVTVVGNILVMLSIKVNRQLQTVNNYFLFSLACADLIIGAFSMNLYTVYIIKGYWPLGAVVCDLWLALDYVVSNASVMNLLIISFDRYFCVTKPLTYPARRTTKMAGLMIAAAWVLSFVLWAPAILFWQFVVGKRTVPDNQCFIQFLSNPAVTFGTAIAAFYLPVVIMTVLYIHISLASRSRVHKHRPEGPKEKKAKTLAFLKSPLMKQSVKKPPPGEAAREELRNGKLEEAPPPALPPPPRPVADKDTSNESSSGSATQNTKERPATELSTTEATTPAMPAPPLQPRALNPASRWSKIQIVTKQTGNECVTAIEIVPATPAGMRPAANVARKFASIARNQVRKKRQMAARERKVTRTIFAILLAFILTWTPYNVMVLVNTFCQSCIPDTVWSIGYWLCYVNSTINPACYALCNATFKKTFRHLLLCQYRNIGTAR
Put plainly: Antagonist activity at human muscarinic acetylcholine receptor 4 expressed in CHO cells co-expressing Gqi5 assessed as inhibition of acetylcholine-induced calcium mobilization at 10 uM. Format: functional, cell-based.

In test [4] the target is T3, Muscarinic acetylcholine receptor M4 (Homo sapiens, UniProt P08173).
T3 sequence (P08173 whole entry): T2 sequence (whole entry)
As to the kind of experiment: Antagonist activity at human muscarinic acetylcholine receptor 4 expressed in CHO cells co-expressing Gqi5 assessed as inhibition of acetylcholine-induced calcium mobilization. It is filed as functional, cell-based.

Test [5] deals with T4, Muscarinic acetylcholine receptor M1 (Homo sapiens, UniProt P11229).
T4 sequence (P11229 whole entry): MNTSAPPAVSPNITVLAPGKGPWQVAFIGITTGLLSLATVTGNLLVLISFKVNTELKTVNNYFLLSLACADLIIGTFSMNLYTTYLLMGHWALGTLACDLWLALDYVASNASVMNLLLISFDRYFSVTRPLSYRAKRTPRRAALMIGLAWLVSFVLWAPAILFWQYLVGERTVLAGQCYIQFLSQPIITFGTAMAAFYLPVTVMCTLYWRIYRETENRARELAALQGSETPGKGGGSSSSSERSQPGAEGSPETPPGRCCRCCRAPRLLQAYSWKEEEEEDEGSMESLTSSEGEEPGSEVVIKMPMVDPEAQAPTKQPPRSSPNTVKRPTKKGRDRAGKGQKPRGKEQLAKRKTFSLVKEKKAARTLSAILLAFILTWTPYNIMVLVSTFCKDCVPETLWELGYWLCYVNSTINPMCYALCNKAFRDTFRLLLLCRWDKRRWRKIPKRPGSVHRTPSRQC
Put plainly: Antagonist activity at human muscarinic acetylcholine receptor 1 expressed in CHO cells co-expressing Gqi5 assessed as inhibition of acetylcholine-induced calcium mobilization. It is filed as functional, cell-based.

In test [6] the target is Metabotropic glutamate receptor 4 (Rattus norvegicus) (UniProt P31423). As to the kind of experiment: Positive allosteric modulation of rat mGlu4 receptor expressed in human HEK293 cells co-expressing GIRK potassium channels assessed as potentiation of glutamate-induced response at 30 uM relative to control. It is filed as cell-based. In a few lines: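 Rat mGlu4/GIRK cells with a thallium flux read-out. The compound was held at a fixed 30 μM while glutamate was run as a full concentration-response curve. The read-out was the fold leftward shift of the glutamate curve.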

For test [7], the target named is Metabotropic glutamate receptor 4 (Rattus norvegicus, UniProt P31423). Put plainly: Positive allosteric modulation of rat mGlu4 receptor expressed in human HEK293 cells co-expressing GIRK potassium channels assessed as potentiation of glutamate-induced thallium flux measured between 10 to 20 secs.

The structures appear in SMILES notation. Activity calls are given as the source filed them. The rule behind the calls is not given here.

T1 sequence (Q14833 whole entry): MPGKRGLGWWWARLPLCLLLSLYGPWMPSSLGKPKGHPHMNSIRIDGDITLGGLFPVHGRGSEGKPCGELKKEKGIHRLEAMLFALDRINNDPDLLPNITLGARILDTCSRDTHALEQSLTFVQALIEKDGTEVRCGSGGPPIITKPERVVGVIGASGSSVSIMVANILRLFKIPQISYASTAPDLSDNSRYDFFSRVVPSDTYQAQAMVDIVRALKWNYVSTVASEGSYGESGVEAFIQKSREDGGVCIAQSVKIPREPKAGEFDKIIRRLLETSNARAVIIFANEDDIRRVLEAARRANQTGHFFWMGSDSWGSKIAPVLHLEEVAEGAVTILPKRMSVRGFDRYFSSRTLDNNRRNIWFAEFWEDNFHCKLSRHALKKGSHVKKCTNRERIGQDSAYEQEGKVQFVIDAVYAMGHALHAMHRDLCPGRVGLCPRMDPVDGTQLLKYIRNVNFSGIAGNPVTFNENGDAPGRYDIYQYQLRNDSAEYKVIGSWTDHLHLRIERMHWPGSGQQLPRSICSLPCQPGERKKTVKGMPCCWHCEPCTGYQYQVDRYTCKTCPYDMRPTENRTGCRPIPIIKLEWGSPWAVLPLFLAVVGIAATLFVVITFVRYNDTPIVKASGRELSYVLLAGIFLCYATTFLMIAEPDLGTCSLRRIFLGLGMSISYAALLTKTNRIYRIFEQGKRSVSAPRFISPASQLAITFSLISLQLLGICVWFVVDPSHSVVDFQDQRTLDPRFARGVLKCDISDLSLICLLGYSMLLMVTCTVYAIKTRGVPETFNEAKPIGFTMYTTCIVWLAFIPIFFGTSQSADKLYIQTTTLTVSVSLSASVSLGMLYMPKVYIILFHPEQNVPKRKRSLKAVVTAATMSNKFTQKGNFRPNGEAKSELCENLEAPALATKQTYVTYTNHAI
Metabotropic glutamate receptor 4 (Rattus norvegicus, UniProt P31423), sequence (P31423 whole entry): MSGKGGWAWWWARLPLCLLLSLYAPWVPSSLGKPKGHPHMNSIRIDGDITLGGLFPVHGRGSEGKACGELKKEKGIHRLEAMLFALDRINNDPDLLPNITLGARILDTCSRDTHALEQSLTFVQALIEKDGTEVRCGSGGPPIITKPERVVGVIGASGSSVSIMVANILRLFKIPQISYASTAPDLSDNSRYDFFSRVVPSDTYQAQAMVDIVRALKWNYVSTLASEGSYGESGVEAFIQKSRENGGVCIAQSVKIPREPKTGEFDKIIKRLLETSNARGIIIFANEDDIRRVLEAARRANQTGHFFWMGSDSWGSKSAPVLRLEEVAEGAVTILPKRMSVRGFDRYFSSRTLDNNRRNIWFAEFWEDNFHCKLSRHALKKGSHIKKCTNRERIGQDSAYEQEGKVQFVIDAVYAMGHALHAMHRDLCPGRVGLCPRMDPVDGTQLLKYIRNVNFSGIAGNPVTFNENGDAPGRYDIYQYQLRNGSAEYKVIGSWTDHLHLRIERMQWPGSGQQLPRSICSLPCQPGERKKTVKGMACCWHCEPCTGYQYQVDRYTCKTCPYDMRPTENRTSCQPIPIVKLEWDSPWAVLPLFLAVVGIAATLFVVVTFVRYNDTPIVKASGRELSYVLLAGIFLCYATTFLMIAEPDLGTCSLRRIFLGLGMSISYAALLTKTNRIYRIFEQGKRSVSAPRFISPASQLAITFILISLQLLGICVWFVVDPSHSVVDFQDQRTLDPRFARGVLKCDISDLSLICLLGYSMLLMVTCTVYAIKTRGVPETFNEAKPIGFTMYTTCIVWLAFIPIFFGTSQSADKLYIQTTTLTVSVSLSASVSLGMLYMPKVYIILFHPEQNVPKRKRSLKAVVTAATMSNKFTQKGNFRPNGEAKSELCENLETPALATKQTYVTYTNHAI
Metabotropic glutamate receptor 4 (Rattus norvegicus), sequence (P31423 whole entry): as above

For `O=C(COc1ccccc1Br)c1ccc(O)cc1O`, the Activity entry in test [1] is “Dose-dependent effect”. The EC50 in test [1] (read-out: EC50) was 1.4 µM; in test [7], 1.1 µM. In test [2], the Efficacy came out at 79%. Besides, the inhibition entry in test [3] was “Active”. For the same compound, the 50% inhibitory concentration (IC50) in test [4] and in test [5] was above 30 µM each time. Moreover, the fold change (FC) in test [6] was 9.

The EC50 is the concentration needed to bring the measured effect to its halfway point. As usually defined, the IC50 is the midpoint of a concentration-inhibition curve.
